In series [1] the test system is Mus musculus. The series can be described thus: Anticonvulsant activity in ip dosed NMRI mouse assessed as protection against maximal electroshock-induced seizure after 30 mins postdose. As to conditions: 0.5 h. It counts as functional. Summed up:
(§1)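 Adult male NMRI mice given compound intraperitoneally; maximal electroshock seizure test run 30 min after dosing. Where a dose–response was run, ED50 in mg/kg was derived. Otherwise a minimal active dose was reported, or the percentage of mice protected at a single dose.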
For orientation: The maximal electroshock test induces tonic seizures with an electrical stimulus.

Series [2] deals with Mus musculus. Description: Anticonvulsant activity in ip dosed NMRI mouse assessed as protection against 6 Hz psychomotor seizure after 30 mins. Particulars: 0.5 h. The series is classed as functional. Summed up: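 Adult male NMRI mice dosed ip. Psychomotor seizures were induced by 6 Hz stimulation at 44 mA, 30 min after administration. ED50 in mg/kg was derived where determinable, otherwise a minimal active dose was reported.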

Series [3] has as its system Mus musculus. The series can be described thus: Antinociceptive activity in ip dosed NMRI mouse neuropathic pain model assessed as protection against formalin-induced nociceptive behaviour after 30 mins. It counts as functional. Particulars: 0.5 h. The essentials: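 Formalin test in adult male NMRI mice used as a prescreen for pain attenuation, 30 min after ip administration. ED50 in mg/kg was derived where possible. Otherwise the percent protected after a single stated dose was reported.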

In series [4] the test system is Mus musculus. The series can be described thus: Toxicity in ip dosed NMRI mouse assessed as writhings at 130 mg/kg, ip after 30 mins. Particulars: in vivo, 0.5 h. The series is classed as organism-based. Set-up: dose 130 mg/kg, route intraperitoneal. The essentials:
(§2)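 Adult male NMRI mice were dosed ip. Whole-animal pharmacological observation was made at the stated mg/kg dose, recording tremors, convulsions, writhing, impaired gait or mortality. Timing was 30 min post-dose.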
Background: An intraperitoneal irritant provokes the stretching counted in writhing tests.

For series [5], the system named is Mus musculus. The series can be described thus: Toxicity in ip dosed NMRI mouse assessed as convulsions at 130 mg/kg, ip after 30 mins. It counts as organism-based. On the set-up: dose 130 mg/kg, route intraperitoneal. Particulars: in vivo, 0.5 h. The essentials:
as §2

Series [6] in a line: Neurotoxicity in ip dosed NMRI mouse after 30 mins by rotorod test. It counts as toxicity, organism-based. As to conditions: in vivo. The essentials:
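Neurological impairment was scored by rotorod in adult male NMRI mice 30 min after ip dosing. TD50 in mg/kg was derived where possible, otherwise the maximal tolerated dose was given.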

Series [7] deals with Mus musculus. Description: Protective index, ratio of TD50 for NMRI mouse to ED50 for anticonvulsant activity in ip dosed NMRI mouse by maximal electroshock seizure test. The series is classed as functional.
Series [8] concerns Mus musculus. The series can be described thus: Protective index, ratio of TD50 for NMRI mouse to ED50 for antinociceptive activity in ip dosed NMRI mouse neuropathic pain model. The series is classed as functional.
Series [9] has as its system Mus musculus. The series can be described thus: Anticonvulsant activity in NMRI mouse assessed as protection against maximal electroshock-induced seizure at 140 mg/kg, ip after 30 mins. It counts as functional. As to conditions: route intraperitoneal. Summed up: as §1
In series [10] the test system is Mus musculus. The series can be described thus: Toxicity in ip dosed NMRI mouse assessed as impaired gait at 100 mg/kg, ip after 30 mins. The series is classed as organism-based. Set-up: dose 100 mg/kg, route intraperitoneal. As to conditions: in vivo, 0.5 h. Summed up:
as §2

Series [11] deals with Mus musculus. Description: Toxicity in ip dosed NMRI mouse assessed as tremors at 100 mg/kg, ip after 30 mins. The series is classed as organism-based. On the set-up: dose 100 mg/kg, route intraperitoneal. Particulars: in vivo, 0.5 h. Summed up: as §2
In series [12] the test system is Mus musculus. Description: Anticonvulsant activity in ip dosed albino CF-1 mouse assessed as protection against maximal electroshock-induced seizure after 0.5 hrs. Particulars: albino CF-1, ip. The series is classed as functional.
Series [13] is described as follows: Neurotoxicity in ip dosed albino CF-1 mouse by rotorod test. It counts as toxicity, organism-based. As to conditions: in vivo. For orientation: Falling from the rotarod earlier than controls is read as motor impairment.
Series [14] concerns Mus musculus. Description: Anticonvulsant activity in ip dosed albino CF-1 mouse assessed as protection against maximal electroshock-induced seizure. It counts as functional. Particulars: albino CF-1, ip.
Series [15] is described as follows: Neurotoxicity in ip dosed albino CF-1 mouse by horizontal screen test. The series is classed as toxicity, organism-based. As to conditions: in vivo.
Series [16] in a line: Neurotoxicity in ip dosed albino CF-1 mouse after 30 mins by rotorod test. The series is classed as toxicity, organism-based. Particulars: in vivo.

Where only a bound is given, the exact number is not on record here.

Turning to `NC(C(=O)NCc1ccccc1)c1ccc2ccccc2n1` (racemic), the values for the ED50 in series [1], in series [2] and in series [3] were over 41 mg/kg, over 130 mg/kg and 54 mg/kg, respectively. Besides, the Activity result in series [4] and in series [5] was “Toxic” each time.
As to `NC(C(=O)NCc1ccccc1)c1cnc2ccccc2n1` (racemic), the figures for the ED50 in series [1], in series [2] and in [3] were over 120 mg/kg, over 120 mg/kg and 42 mg/kg, respectively.
Take `NC(C(=O)NCc1ccccc1)c1ccco1` (racemic): the results for the median effective dose (ED50) in series [1], in series [2] and in series [3] were 85 mg/kg, over 150 mg/kg and 29 mg/kg, respectively. In addition, the TD50 (in general, the dose at which the toxic effect under study appears in half of the subjects) at 0.5 h in series [6] is over 150 mg/kg. Further, the “Ratio TD50/ED50” value was over 1.8 in series [7] and over 5.1 in series [8].
Regarding `Cc1ccc(C(N)C(=O)NCc2ccccc2)o1` (racemic), in [1] (read-out: MED), the minimal effective dose worked out at 100 mg/kg. The median effective dose (ED50) (as a rule, the midpoint of the dose-response relation) in series [2] is over 140 mg/kg; in series [3] it was over 78 mg/kg. In addition, the figures for the Activity in series [9], in [10] and in [11] were 100%, “Toxic” and “Toxic”, respectively.
As to `CC(=O)NC(C(=O)NCc1ccccc1)c1cccs1` (racemic), the ED50 in series [12] came out at 45 mg/kg. In addition, the TD50 in [13] amounted to 30 mg/kg.
With `CC(=O)NC(C(=O)NCc1ccccc1)c1cc2ccccc2s1` (racemic), the ED50 in series [14] amounted to 100 mg/kg. For the same compound, the TD50 in series [13] was 100 mg/kg.
As for `CC(=O)NC(C(=O)NCc1ccccc1)c1ccccc1` (racemic), in series [12], the 50% effective dose (ED50) was 32 mg/kg. In [15], this compound showed a TD50 of over 40 mg/kg.
For the compound `CC(=O)NC(C(=O)NCc1ccccc1)c1ccco1` (racemic), the 50% effective dose (ED50) in series [12] stood at 10 mg/kg. Also, the TD50 at 0.5 h in series [16] came out at 40 mg/kg.
Regarding `CC(=O)NC(C(=O)NCc1ccccc1)c1ccccn1` (racemic), the ED50 in [12] came out at 11 mg/kg. In series [13], this compound yielded a TD50 of 25 mg/kg.
As for `CC(=O)NC(C(=O)NCc1ccccc1)c1cnccn1` (racemic), the median effective dose (ED50) in [12] amounted to 15 mg/kg. This compound came in with a TD50 at 0.5 h in series [16] of 58 mg/kg.
The matching figures for `CC(=O)NC(C(=O)NCc1ccccc1)c1nccs1` (racemic): 12 mg/kg and 69 mg/kg.
The matching figures for `CC(=O)NC(C(=O)NCc1ccccc1)c1ccc(C)o1` (racemic): 19 mg/kg and 75 mg/kg.
In the case of `COC[C@@H](NC(C)=O)C(=O)NCc1ccccc1` [LACOSAMIDE], the results for the 50% effective dose (ED50) in [1], in series [2] and in series [3] were 3.3 mg/kg, 10 mg/kg and 15 mg/kg, respectively. For the same compound, the “Ratio TD50/ED50” value in series [7] was 5.8; in [8], 1.3.
Regarding `CCC1(c2ccccc2)C(=O)NC(=O)NC1=O` [PHENOBARBITAL], in [1], the 50% effective dose (ED50) worked out at 22 mg/kg.
On the same count and under the same terms, in the case of `CCCC(CCC)C(=O)[O-].[Na+]` [VALPROATE SODIUM] it was 270 mg/kg.

The record behind these values is ChEMBL document CHEMBL2034888, “Synthesis, anticonvulsant activity, and neuropathic pain-attenuating activity of N-benzyl 2-amino-2-(hetero)aromatic acetamides” (Bioorg Med Chem, 2012).
